Most compounds without a hit are left out; they make up all but 5.6% or so of the library.
UPR XBP1 act: activators of adaptive arm of unfolded protein response (XBP1); 330,000 compounds, 0.33% hits; activation, % at 20 µM; CHO-XBP1 luciferase reporter, IRE1-XBP1 UPR activation, luminescence; percent of tunicamycin response, DMSO as zero;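 active = versus positive control, 20 µM dose yields 30% or more activation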;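 also: 100% = tunicamycin at 10 µg/mL and 0% = DMSO only wells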
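Material: CHO-XBP1 cells stably carrying IRE1-XBP1-driven luciferase reporter | Medium: F12 with 10% serum | Compound dosing: 20 µM single concentration, DMSO 1% | Incubation: Overnight seeding at 37 °C, 6 h compound treatment at 37 °C | Detection: Steady-Glo luminescence read | Read-out basis: % activation of reporter signal versus tunicamycin and DMSO controls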
aDG glyco up: increases alpha dystroglycan glycosylation; activation, % at 10 µM; AID 624168; 360,000 compounds, 0.22% hits; Pro5-aDG cells, alpha-DG glycosylation AlphaScreen (IIH6); 0% Pro5, 100% B10-LARGE cell signal;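 active = activation of at least 8% versus controls, or a plate z-score of at least 8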;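 also: Pro5 are CHO cells carrying HIG-tagged alpha-DG that lacks glycosylation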
CHOP inhibitor: blocks CHOP induction under ER stress | CHO-K1 CHOP-promoter luciferase, tunicamycin-induced, 15-18 h | inhibition, % at 10 µM | 220,000 compounds, 3.8% hits | AID 2732;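 active = compounds that reduced the stress-induced luciferase reporter signal by more than about 70% of percent inhibition, limit read from the data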;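 also: 0% = tunicamycin plus vehicle and 100% = wells without tunicamycin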
UPR CHOP act: activators of apoptotic arm of unfolded protein response (CHOP). CHO-CHOP luciferase reporter, UPR activation, luminescence; percent of tunicamycin response over DMSO baseline. activation, % at 10 µM. 330,000 compounds, 0.34% hits;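 active = at 10 µM dose, activation of 40% or more, normalized to positive control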;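 also: 100% = tunicamycin at 10 µg/mL and 0% = DMSO alone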
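System: CHO-CHOP luciferase reporter cell line | Buffer or medium: F12 medium containing 10% fetal bovine serum | Doses: One dose, 10 µM in 0.5% DMSO | Times: 6 h compound exposure at 37 °C after overnight seeding | Signal: Luciferase luminescence | Read-out: % activation vs tunicamycin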
MPTP inh: blocks calcium-induced mitochondrial swelling. isolated mouse mitochondria, Ca2+ swelling absorbance, 30 min. inhibition, % at 10 µM. 360,000 compounds, 1.4% hits. AID 602449;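 active = inhibition of 50% or more, scaled per plate between neutral and stimulator controls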;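 also: 0% = DMSO wells given calcium and 100% = 1 mM EGTA wells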
NR3A LBD binder: NR3A (human) ligand-binding domain modulation; NR3A LBD differential scanning fluorimetry, Tm shift; 0% = protein alone, 100% = glycine-bound protein; Tm shift relative to glycine control, % at 25 µM; 340,000 compounds, 2.5% hits; AID 1259313;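 active = melting temperature shift of at least 10% of the positive control shift, at one fixed dose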
An asterisk follows results filed as active; · = not tested or not shown.

SMILES	UPR XBP1 act	aDG glyco up	CHOP inhibitor	UPR CHOP act	MPTP inh	NR3A LBD binder
Cc1ccc(C)n1-c1ccc(C(=O)NN)cc1	-2	0	13	0	-11	2
Cc1ccc(C(=O)Nc2ccccc2Cl)cc1	-3	0	·	4	0	1
Cc1oc2cc(OC(C)C(=O)O)ccc2c(=O)c1Oc1ccccc1 (stereo not given)	-3	0	-7	-1	1	-1
COc1ccc(C2=CSC(/N=C/c3ccc(F)cc3)=NN2)cc1	4	0	-19	1	4	21*
Cc1ccc(NC(=O)Nc2ccc(Cl)cn2)cc1	·	0	-19	·	10	-14
N#CC(C(=O)NC1CCCCC1)=C1CCCCCC1	-3	0	-5	3	2	-6
N#Cc1ccsc1NC(=O)c1cnccn1	0	1	3	-1	-2	0
Cc1nn(-c2ccccc2)c(C)c1/C=N/n1c(-c2ccc(C(C)(C)C)cc2)n[nH]c1=S	6	0	84*	0	4	-6
CCOC(=O)n1c(=O)n(Cc2ccccc2Cl)c2ccccc21	3	0	19	0	-1	-1
C#CCOCCOCCOCCNc1nc(N2CCN(C(=O)[C@H](CCCN=C(N)N)n3cc(C(N)[C@H](C)CC)nn3)CC2)nc(N2CCN(C(=O)[C@H](CCCN=C(N)N)n3cc(C(N)[C@@H](C)CC)nn3)CC2)n1 (stereo not given in full)	-4	0	·	1	-4	0
CCc1cc2c(=O)n(C(C)C(=O)OC3CCCCC3)cnc2s1 (stereo not given)	-2	0	72*	4	0	0
Cc1ccc(S(=O)(=O)Nc2ccc(C(OC(=O)c3ccccc3[N+](=O)[O-])(C(F)(F)F)C(F)(F)F)cc2)cc1	-1	0	76*	4	13	4
O=C(Cn1ncc2c([nH]c3ccccc32)c1=O)N1CCCCC1	-1	0	·	2	-1	1
COc1cc(NC(=O)Cn2cnc(C(=O)Nc3ccc(C)c(C)c3)n2)cc(OC)c1OC	3	0	·	3	6	9
COc1ccc(NC(=O)c2ccc(-n3cccn3)c([N+](=O)[O-])c2)cc1	-4	0	19	-1	-3	0
COc1ccc2cc3c(N)nn(C(=O)c4ccccc4Cl)c3nc2c1	-1	0	77*	-4	1	-1
CCOC(=O)c1ccc(NC(=O)Cn2ncc(Cl)c(Cl)c2=O)cc1	-9	-1	108*	1	1	2
COc1ccc(C2=NCC(CSc3nccc(=O)[nH]3)S2)cc1 (stereo not given)	-1	0	12	-1	0	0
O=C(C1CCN(S(=O)(=O)c2c(Cl)cccc2Cl)CC1)N1CCCCCCC1	1	0	·	1	0	0
CC1(NC(=O)/C=C/c2nc3ccccc3s2)CCS(=O)(=O)C1 (stereo not given)	2	0	·	0	1	0
CCC(C)(C)n1nnnc1C(c1ccc(O)c(OC)c1)N1CCc2ccccc2C1 (stereo not given)	-5	0	-65	42*	-1	0
O=[N+]([O-])c1ccc2nc(NS(=O)(=O)c3ccccc3[N+](=O)[O-])sc2c1	2	0	·	0	23	14*
Cc1cccc(C)c1OCc1cc(C(=O)NC2CCC2)no1	7	0	·	1	1	1
COc1ccc(C2(C(=O)NCCc3ccccc3)CCCC2)cc1	-7	0	·	-1	-2	0
CCCNC(=O)NC(=O)COC(=O)c1oc2ccc(OCC)cc2c1C	0	0	72*	1	1	-2
SMILES	UPR XBP1 act	aDG glyco up	CHOP inhibitor	UPR CHOP act	MPTP inh	NR3A LBD binder
Cc1cccc(N2CCN(C(=O)CCCOc3ccccc3)CC2)c1C	2	0	84*	3	1	-1
Cc1ccc(C)n1-n1c(C)nc2sc(-c3ccccc3)cc2c1=O	-4	0	77*	2	0	-2
COC(=O)c1nc2n(n1)C(c1cc(OC)ccc1OC)C(C(=O)OC1CCCCC1)=C(C)N2 (stereo not given)	-1	0	80*	2	1	3
CC(C)N1CC2=C(OC(N)=C(C#N)C2c2cccnc2)/C(=C/c2cccnc2)C1 (stereo not given)	-1	0	-19	2	0	-1
O=C(NCC1OCCc2ccccc21)c1ccco1 (stereo not given)	-1	0	-9	2	-1	4
Cc1c(C(=O)OCC(=O)Nc2ccc(C(N)=O)cc2)cccc1[N+](=O)[O-]	0	0	22	-1	4	0
Cc1cc(NC(=O)CCCSc2nc(-c3ccco3)cc(C(F)(F)F)n2)no1	2	0	88*	-2	1	1
CN(c1ccccc1)S(=O)(=O)c1ccc(Cl)c(C(=O)Nc2ccc(N3CCOCC3)cc2)c1	-2	0	16	-1	0	-2
Nc1ccc(C(=O)CC(=O)Nc2ccc(Cl)cc2)cc1	1	0	·	1	-1	12*
COc1ccc(C(CC(=O)O)NC(=O)COc2cc(C)ccc2C)cc1OC (stereo not given)	0	0	5	-1	-1	0
COc1ccc(-c2csc3ncnc(Sc4nnnn4C)c23)cc1	0	0	·	1	0	0
CC(C)c1ccc(/C=N/NC(=O)c2nnn(-c3nonc3N)c2CN2CCOCC2)cc1	-1	0	·	0	-2	-7
O=C(NCCc1ccccc1)C1CCN(S(=O)(=O)c2cccs2)CC1	-1	0	11	-2	0	-1
CCc1nc2c(OCc3ccc(F)cc3)cccn2c1N(C)C(=O)c1ccc(C)cc1	·	0	·	·	0	·
O=C(COC(=O)CCN1C(=O)/C(=C\C=C\c2ccccc2)SC1=S)Nc1ccc(Br)cc1	-6	0	72*	-2	1	10*
Cc1nc(N2CCC(C)CC2)c2c(C)c(C(=O)Nc3ccc4c(c3)OCCO4)sc2n1	3	0	·	0	-1	-3
CN(Cc1cn(Cc2ccc(F)cc2)nn1)C1CN(Cc2cn(Cc3ccc(F)cc3)nn2)S(=O)(=O)C1 (stereo not given)	·	0	·	·	0	·
S=C(NCCc1cccc(Cl)c1)NC1CCCCC1	0	0	·	9	14	12*
Cc1cc2oc(=O)cc(CN3CCN(c4ccccc4)CC3)c2cc1Cl	·	0	·	·	1	·
COc1ccc(NC(=O)c2ccc3c(c2)OCCO3)cc1OC	-2	0	·	5	-1	0
CCn1cc(Br)c(C(=O)Nc2ccc(F)c(Cl)c2)n1	3	0	8	6	2	15*
C/C=C/Cn1c(SCc2ccc(C)cc2)nc2c1c(=O)[nH]c(=O)n2C	7	0	94*	0	0	2
Cc1ccc(C(=O)N/N=C\c2ccc(-c3ccc(Cl)cc3)o2)cn1	-2	0	1	1	12	13*
Cc1ccc(NC(=O)Cn2nnc(C(=O)NCc3ccccc3)c2N)cc1C	-1	0	23	-3	4	26*

Screening data deposited in PubChem BioAssay by several laboratories.
